From ChEMBL document CHEMBL5724801, “EUbOPEN Chemogenomics Library - Multiplex” (2024)
Values joined by “and” are separate entries in the source; they are usually repeats but may differ in a detail not shown here. Equal entries are not always repeated.

Test system: Fibroblast
Experiment: Multiplex assay against human fibroblast
Type: toxicity, cell-based
Procedure, shortened: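 Live cells were stained at seeding with Hoechst33342, BioTracker Green Microtubule Cytoskeleton Dye, MitoTracker Red and Annexin V Alexa Fluor 680. Following compound addition, they were imaged on a CQ1 microscope at 37°C and 5% CO2 and gated by CellPathfinder machine learning into Hoechst high-intensity objects or normal cells, with normal cells split into healthy, pyknosed or fragmented nuclei and pyknosed cells into mitotic or apoptotic. Tubulin, mitochondrial-mass and membrane-permeability phenotypes are per cents of healthy-nucleus cells.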

[1] = 12 h, 1 µM, compound concentration 1 uM
[2] = 12 h, 10 µM, compound concentration 10 uM
[3] = 24 h, 1 µM, compound concentration 1 uM
[4] = 24 h, 10 µM, compound concentration 10 uM
[5] = 48 h, 1 µM, compound concentration 1 uM
[6] = 48 h, 10 µM, compound concentration 10 uM

Structure (SMILES): O=C1N=C(NCc2cccs2)S/C1=C\c1ccc2ncccc2c1
- Population Apoptotic (%) [1]: 15.79% and 17.07%
- Population Healthy Nuclei (%) [1]: 66.3% and 76.85%
- Population Hoechst High Intensity Objects (%) [1]: 0%
- Population Membrane Permeable-Phenotype (%) [1]: 3.28% and 1.28%
- Population Mitochondria Different-Phenotype (%) [1]: 4.92% and 6.41%
- Population Mitotic Cells (%) [1]: 84.21% and 82.93%
- Population Normal (%) [1]: 100%
- Population Pyknosed Nuclei (%) [1]: 20.65% and 20.2%
- Population Tubulin-Different-Phenotype (%) [1]: 6.56% and 12.82%
- Total Cell Count [1]: 184 and 203
- Population Apoptotic (%) [2]: 20.69% and 27.27%
- Population Healthy Nuclei (%) [2]: 61.15% and 75.14%
- Population Hoechst High Intensity Objects (%) [2]: 0%
- Population Membrane Permeable-Phenotype (%) [2]: 14.58% and 10.29%
- Population Mitochondria Different-Phenotype (%) [2]: 25% and 16.91%
- Population Mitotic Cells (%) [2]: 79.31% and 72.73%
- Population Normal (%) [2]: 100%
- Population Pyknosed Nuclei (%) [2]: 18.47% and 18.23%
- Population Tubulin-Different-Phenotype (%) [2]: 34.38% and 55.15%
- Total Cell Count [2]: 157 and 181
- Population Apoptotic (%) [3]: 14.29% and 17.86%
- Population Fragmented Nuclei (%) [3]: 10.34% and 5.09%
- Population Healthy Nuclei (%) [3]: 72.41% and 81.94%
- Population Hoechst High Intensity Objects (%) [3]: 0%
- Population Membrane Permeable-Phenotype (%) [3]: 4.08% and 3.39%
- Population Mitochondria Different-Phenotype (%) [3]: 5.44% and 3.39%
- Population Mitotic Cells (%) [3]: 85.71% and 82.14%
- Population Normal (%) [3]: 100%
- Population Pyknosed Nuclei (%) [3]: 17.24% and 12.96%
- Population Tubulin-Different-Phenotype (%) [3]: 7.48% and 19.77%
- Total Cell Count [3]: 203 and 216
- Population Apoptotic (%) [4]: 19.05% and 33.33%
- Population Fragmented Nuclei (%) [4]: 12.93% and 9.6%
- Population Healthy Nuclei (%) [4]: 72.79% and 76.84%
- Population Hoechst High Intensity Objects (%) [4]: 0%
- Population Membrane Permeable-Phenotype (%) [4]: 11.21% and 5.88%
- Population Mitochondria Different-Phenotype (%) [4]: 23.36% and 20.59%
- Population Mitotic Cells (%) [4]: 80.95% and 66.67%
- Population Normal (%) [4]: 100%
- Population Pyknosed Nuclei (%) [4]: 14.29% and 13.56%
- Population Tubulin-Different-Phenotype (%) [4]: 49.53% and 66.91%
- Total Cell Count [4]: 147 and 177
- Population Apoptotic (%) [5]: 14.81% and 21.05%
- Population Fragmented Nuclei (%) [5]: 8.85% and 4.11%
- Population Healthy Nuclei (%) [5]: 79.2% and 87.21%
- Population Hoechst High Intensity Objects (%) [5]: 0%
- Population Membrane Permeable-Phenotype (%) [5]: 1.12% and 4.19%
- Population Mitochondria Different-Phenotype (%) [5]: 8.38% and 5.76%
- Population Mitotic Cells (%) [5]: 85.19% and 78.95%
- Population Normal (%) [5]: 100%
- Population Pyknosed Nuclei (%) [5]: 11.95% and 8.68%
- Population Tubulin-Different-Phenotype (%) [5]: 6.7% and 19.37%
- Total Cell Count [5]: 226 and 219
- Population Apoptotic (%) [6]: 44.44% and 38.89%
- Population Fragmented Nuclei (%) [6]: 18.54% and 16.67%
- Population Healthy Nuclei (%) [6]: 75.5% and 74.24%
- Population Hoechst High Intensity Objects (%) [6]: 0%
- Population Membrane Permeable-Phenotype (%) [6]: 2.63% and 12.24%
- Population Mitochondria Different-Phenotype (%) [6]: 33.33% and 14.29%
- Population Mitotic Cells (%) [6]: 55.56% and 61.11%
- Population Normal (%) [6]: 100%
- Population Pyknosed Nuclei (%) [6]: 5.96% and 9.09%
- Population Tubulin-Different-Phenotype (%) [6]: 47.37% and 63.95%
- Total Cell Count [6]: 151 and 198

Structure (SMILES): CCN1CCN(Cc2ccc(Nc3ncc(F)c(-c4cc(F)c5nc(C)n(C(C)C)c5c4)n3)nc2)CC1.CS(=O)(=O)O
- Population Apoptotic (%) [1]: 17.78% and 12.5%
- Population Fragmented Nuclei (%) [1]: 19.76% and 8.1%
- Population Healthy Nuclei (%) [1]: 53.29% and 72.47%
- Population Hoechst High Intensity Objects (%) [1]: 0%
- Population Mitochondria Different-Phenotype (%) [1]: 15.73% and 16.2%
- Population Mitotic Cells (%) [1]: 82.22% and 87.5%
- Population Normal (%) [1]: 100%
- Population Pyknosed Nuclei (%) [1]: 26.95% and 19.43%
- Population Tubulin-Different-Phenotype (%) [1]: 38.2% and 41.9%
- Total Cell Count [1]: 167 and 247
- Population Apoptotic (%) [2]: 22.89% and 30%
- Population Fragmented Nuclei (%) [2]: 14.07% and 8.33%
- Population Healthy Nuclei (%) [2]: 54.37% and 75%
- Population Hoechst High Intensity Objects (%) [2]: 0%
- Population Mitochondria Different-Phenotype (%) [2]: 15.38% and 7.78%
- Population Mitotic Cells (%) [2]: 77.11% and 70%
- Population Normal (%) [2]: 100%
- Population Pyknosed Nuclei (%) [2]: 31.56% and 16.67%
- Population Tubulin-Different-Phenotype (%) [2]: 68.53% and 62.59%
- Total Cell Count [2]: 263 and 360
- Population Apoptotic (%) [3]: 25%
- Population Fragmented Nuclei (%) [3]: 16.76% and 6.88%
- Population Healthy Nuclei (%) [3]: 56.76%
- Population Hoechst High Intensity Objects (%) [3]: 0%
- Population Mitotic Cells (%) [3]: 89.8% and 75%
- Population Normal (%) [3]: 100%
- Population Pyknosed Nuclei (%) [3]: 26.49% and 11.59%
- Population Tubulin-Different-Phenotype (%) [3]: 43.81% and 37.78%
- Total Cell Count [3]: 185 and 276
- Population Apoptotic (%) [4]: 27.71% and 21.01%
- Population Fragmented Nuclei (%) [4]: 11.19% and 3.61%
- Population Healthy Nuclei (%) [4]: 58.84% and 63.13%
- Population Hoechst High Intensity Objects (%) [4]: 0%
- Population Mitochondria Different-Phenotype (%) [4]: 23.31% and 9.92%
- Population Mitotic Cells (%) [4]: 72.29% and 78.99%
- Population Normal (%) [4]: 100%
- Population Pyknosed Nuclei (%) [4]: 29.96% and 33.25%
- Population Tubulin-Different-Phenotype (%) [4]: 62.58% and 53.05%
- Total Cell Count [4]: 277 and 415
- Population Apoptotic (%) [5]: 23.08% and 25%
- Population Fragmented Nuclei (%) [5]: 17.96% and 9.26%
- Population Healthy Nuclei (%) [5]: 75.73% and 86.3%
- Population Hoechst High Intensity Objects (%) [5]: 0%
- Population Mitotic Cells (%) [5]: 76.92% and 75%
- Population Normal (%) [5]: 100%
- Population Pyknosed Nuclei (%) [5]: 6.31% and 4.44%
- Population Tubulin-Different-Phenotype (%) [5]: 44.23% and 44.64%
- Total Cell Count [5]: 206 and 270
- Population Apoptotic (%) [6]: 38.62% and 20.77%
- Population Fragmented Nuclei (%) [6]: 5.28% and 6.72%
- Population Healthy Nuclei (%) [6]: 58.29% and 65.97%
- Population Hoechst High Intensity Objects (%) [6]: 0%
- Population Mitotic Cells (%) [6]: 61.38% and 79.23%
- Population Normal (%) [6]: 100%
- Population Pyknosed Nuclei (%) [6]: 36.43% and 27.31%
- Population Tubulin-Different-Phenotype (%) [6]: 43.97% and 47.74%
- Total Cell Count [6]: 398 and 670

Structure (SMILES): CCn1c(-c2nc3cc(C(=O)N4CCCC(N)C4)ccc3n2C)cc2ccccc21.Cl (configuration not stated)
- Population Fragmented Nuclei (%) [1]: 17% [middle of 4 runs]
- Population Healthy Nuclei (%) [1]: 67% and 54% and 55.75% and 78.2%
- Population Hoechst High Intensity Objects (%) [1]: 3% and 5% and 0%
- Population Membrane Permeable-Phenotype (%) [1]: 0% and 2% and 1.03% and 4.85%
- Population Mitotic Cells (%) [1]: 77.42% [middle of 4 runs]
- Population Normal (%) [1]: 96% and 94% and 100%
- Population Pyknosed Nuclei (%) [1]: 15% and 23% and 28.16% and 14.69%
- Population Tubulin-Different-Phenotype (%) [1]: 27% and 41% and 21.65% and 21.21%
- Total Cell Count [1]: 128 and 167 and 174 and 211
- Population Healthy Nuclei (%) [2]: 63% and 37% and 62.74% and 73.72%
- Population Hoechst High Intensity Objects (%) [2]: 1% and 3% and 0%
- Population Membrane Permeable-Phenotype (%) [2]: 0% and 10.3% and 7.87%
- Population Mitochondria Different-Phenotype (%) [2]: 18% and 19% and 29.7% and 27.78%
- Population Mitotic Cells (%) [2]: 58% and 61% and 89.16% and 71.43%
- Population Normal (%) [2]: 98% and 96% and 100%
- Population Pyknosed Nuclei (%) [2]: 29% [middle of 4 runs]
- Population Tubulin-Different-Phenotype (%) [2]: 69% and 80% and 72.73% and 81.48%
- Total Cell Count [2]: 221 and 186 and 263 and 293
- Population Fragmented Nuclei (%) [3]: 22% [middle of 4 runs]
- Population Healthy Nuclei (%) [3]: 68% and 54% and 66.49% and 74.56%
- Population Hoechst High Intensity Objects (%) [3]: 0% and 9%
- Population Membrane Permeable-Phenotype (%) [3]: 0% and 3% and 2.33% and 7.06%
- Population Mitotic Cells (%) [3]: 70.59% [middle of 4 runs]
- Population Normal (%) [3]: 99% and 90% and 100%
- Population Pyknosed Nuclei (%) [3]: 17% [middle of 4 runs]
- Population Tubulin-Different-Phenotype (%) [3]: 30% [middle of 4 runs]
- Total Cell Count [3]: 127 and 184 and 194 and 228
- Population Healthy Nuclei (%) [4]: 66% and 46% and 70.93% and 75.81%
- Population Hoechst High Intensity Objects (%) [4]: 3% and 4% and 0%
- Population Membrane Permeable-Phenotype (%) [4]: 0% and 2% and 4.95% and 6.19%
- Population Mitochondria Different-Phenotype (%) [4]: 40.95% [middle of 4 runs]
- Population Mitotic Cells (%) [4]: 45.1% [middle of 4 runs]
- Population Normal (%) [4]: 96% and 95% and 100%
- Population Pyknosed Nuclei (%) [4]: 23% [middle of 4 runs]
- Population Tubulin-Different-Phenotype (%) [4]: 76% and 82% and 83.33% and 85.24%
- Total Cell Count [4]: 231 and 189 and 313 and 277
- Population Healthy Nuclei (%) [5]: 67% and 51% and 79.63% and 83.64%
- Population Hoechst High Intensity Objects (%) [5]: 2% and 5% and 0%
- Population Membrane Permeable-Phenotype (%) [5]: 1% and 2% and 1.16% and 4.47%
- Population Normal (%) [5]: 97% and 94% and 100%
- Population Pyknosed Nuclei (%) [5]: 8% and 15% and 6.02% and 7.01%
- Total Cell Count [5]: 137 and 193 and 216 and 214
- Population Apoptotic (%) [6]: 76.92% [middle of 4 runs]
- Population Healthy Nuclei (%) [6]: 72% and 57% and 86.19% and 89.14%
- Population Hoechst High Intensity Objects (%) [6]: 3% and 0%
- Population Membrane Permeable-Phenotype (%) [6]: 0% and 3.83% and 7.75%
- Population Mitochondria Different-Phenotype (%) [6]: 22% and 16% and 24.74% and 18.08%
- Population Normal (%) [6]: 96% and 100%
- Population Pyknosed Nuclei (%) [6]: 8% and 3.3% and 4.28%
- Population Tubulin-Different-Phenotype (%) [6]: 85% and 61.67% and 81.55%
- Total Cell Count [6]: 232 and 231 and 333 and 304
